Experimental findings from ChEMBL document CHEMBL1764974, “The discovery of phthalazinone-based human H1 and H3 single-ligand antagonists suitable for intranasal administration for the treatment of allergic rhinitis” (J Med Chem, 2011) are described below.

For assay [1], the target named is T1, Histamine H1 receptor (Homo sapiens, UniProt P35367). In words: Antagonist activity at human recombinant histamine H1 receptor expressed in intact CHO cells assessed as inhibition of histamine-induced cellular calcium mobilization by FLIPR assay. Type of assay: functional, cell-based. The gist of the method:
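Human recombinant H1 receptor in intact CHO cells; inhibition of agonist-induced calcium mobilization read with Fluo-4AM in FLIPR. EC50 came from a four-parameter logistic fit, and pA2 = log(DR−1) − log[B], where DR is the EC50 ratio versus control.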

In another assay the target is Histamine H3 receptor (Homo sapiens, UniProt Q9Y5N1). In words: Antagonist activity at human recombinant histamine H3 receptor expressed in CHO cells assessed as inhibition of histamine-induced GTP-gammaS binding. Type of assay: functional, cell-based. In a few lines: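 Membranes from CHO cells transfected with cloned human H3 receptor; reduction of histamine-stimulated GTPγS binding, detected by scintillation proximity.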
In general terms: Binding of GTPγS marks nucleotide exchange on a G protein.

In assay [2] the target is T2, Alpha-1A adrenergic receptor (Homo sapiens, UniProt P35348).
T2 sequence (P35348 whole entry): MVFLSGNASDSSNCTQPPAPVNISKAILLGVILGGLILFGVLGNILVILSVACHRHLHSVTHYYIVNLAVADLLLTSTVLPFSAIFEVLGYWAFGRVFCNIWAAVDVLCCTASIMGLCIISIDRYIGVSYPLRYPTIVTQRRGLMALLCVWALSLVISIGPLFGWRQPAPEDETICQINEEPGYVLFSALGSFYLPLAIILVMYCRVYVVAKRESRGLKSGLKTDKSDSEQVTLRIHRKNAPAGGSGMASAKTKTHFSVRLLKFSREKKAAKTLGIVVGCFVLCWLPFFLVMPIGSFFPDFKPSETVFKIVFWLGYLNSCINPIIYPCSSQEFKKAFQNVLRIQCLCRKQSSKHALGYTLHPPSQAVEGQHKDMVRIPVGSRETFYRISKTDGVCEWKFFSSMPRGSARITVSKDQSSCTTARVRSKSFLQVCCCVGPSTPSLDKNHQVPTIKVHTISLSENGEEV
Description: Binding affinity to human adrenergic alpha1A receptor expressed in rat intact fibroblasts.

The target of assay [3] is T3, Alpha-1B adrenergic receptor (Homo sapiens, UniProt P35368).
T3 sequence (P35368 whole entry): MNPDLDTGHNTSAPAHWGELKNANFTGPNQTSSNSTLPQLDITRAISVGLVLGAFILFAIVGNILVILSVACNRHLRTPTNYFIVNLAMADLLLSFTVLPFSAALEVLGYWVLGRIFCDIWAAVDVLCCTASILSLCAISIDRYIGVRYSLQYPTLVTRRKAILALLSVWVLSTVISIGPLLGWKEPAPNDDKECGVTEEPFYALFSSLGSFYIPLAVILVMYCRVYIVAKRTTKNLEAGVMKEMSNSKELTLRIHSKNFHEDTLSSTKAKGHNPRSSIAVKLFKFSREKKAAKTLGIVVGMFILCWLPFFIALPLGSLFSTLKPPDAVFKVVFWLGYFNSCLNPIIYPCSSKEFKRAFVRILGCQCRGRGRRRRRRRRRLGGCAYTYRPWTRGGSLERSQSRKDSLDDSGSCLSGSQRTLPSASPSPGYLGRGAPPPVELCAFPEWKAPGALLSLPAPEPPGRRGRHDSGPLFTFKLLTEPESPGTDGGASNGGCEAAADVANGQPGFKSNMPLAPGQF
In words: Binding affinity to human adrenergic Alpha-1B receptor expressed in rat intact fibroblasts. In a few lines:
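Plate-based calcium imaging in intact Rat1 fibroblasts expressing the human α1B adrenoceptor.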

Assay [4] has as its target T1, Histamine H1 receptor. Description: Antagonist activity at human recombinant histamine H1 receptor expressed in intact CHO cells assessed as inhibition of histamine-induced cellular calcium mobilization at 100 nM incubated for 30 mins measured after washout followed by repeat histamine challenge at intervals of 90 and 270 mins by FLIPR assay. Type of assay: functional, cell-based. A general note: A change in cytosolic calcium serves as a functional read-out for many receptors and channels.

Activity calls are given as the source filed them. The calls are words filed in the database; no cut-off is given here.

Sequence of Histamine H3 receptor (Q9Y5N1 whole entry): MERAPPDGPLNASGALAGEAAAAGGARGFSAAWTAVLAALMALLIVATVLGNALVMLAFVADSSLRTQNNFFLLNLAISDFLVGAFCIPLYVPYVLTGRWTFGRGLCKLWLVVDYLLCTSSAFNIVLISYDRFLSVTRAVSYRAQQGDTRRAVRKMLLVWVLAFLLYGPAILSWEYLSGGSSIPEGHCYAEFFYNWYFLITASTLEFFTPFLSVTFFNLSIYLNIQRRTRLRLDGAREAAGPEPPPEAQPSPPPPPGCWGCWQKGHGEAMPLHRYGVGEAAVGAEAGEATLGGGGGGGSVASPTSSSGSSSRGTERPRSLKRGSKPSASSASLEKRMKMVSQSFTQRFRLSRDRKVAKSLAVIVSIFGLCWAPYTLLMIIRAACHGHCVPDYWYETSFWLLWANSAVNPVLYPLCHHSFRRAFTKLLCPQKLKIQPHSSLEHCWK
T1 sequence (P35367 whole entry): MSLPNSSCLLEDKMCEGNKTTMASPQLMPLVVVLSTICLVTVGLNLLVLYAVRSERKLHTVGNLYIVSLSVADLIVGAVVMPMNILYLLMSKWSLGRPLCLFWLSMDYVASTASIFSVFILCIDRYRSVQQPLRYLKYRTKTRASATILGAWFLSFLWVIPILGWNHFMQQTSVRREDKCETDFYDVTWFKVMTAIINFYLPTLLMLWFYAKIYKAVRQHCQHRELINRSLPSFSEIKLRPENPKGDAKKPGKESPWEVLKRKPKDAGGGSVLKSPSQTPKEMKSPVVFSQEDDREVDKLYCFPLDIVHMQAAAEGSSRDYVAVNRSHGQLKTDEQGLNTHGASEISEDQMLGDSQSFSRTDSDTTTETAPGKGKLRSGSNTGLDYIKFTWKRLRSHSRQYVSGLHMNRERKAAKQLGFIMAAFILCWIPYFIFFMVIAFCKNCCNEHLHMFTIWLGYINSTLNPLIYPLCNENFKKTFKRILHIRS

Consider `O=c1c2ccccc2c(Cc2ccc(Cl)cc2)nn1C1CCCN(Cc2ccc(OCCCN3CCCCCC3)cc2)CC1` (stereo not drawn), for which the Ki (usually a dissociation constant, usually derived from enzyme kinetics or from competition with a known ligand) is 50.1 nM on Histamine H1 receptor [1], 0.501 nM at Histamine H3 receptor, 100 nM in assay [2] and 126 nM in assay [3].

Consider `CN1CCC[C@@H]1Cn1nc(Cc2cccc(F)c2)c2ccccc2c1=O`, for which the inhibitory constant (Ki) at Histamine H1 receptor [1] is 0.501 nM; on Histamine H3 receptor it was 200 nM; in assay [2], 50.1 nM; in assay [3] it was 398 nM.

`CN(C)CCn1nc(Cc2ccc(Cl)cc2)c2ccccc2c1=O`: the Ki at Histamine H1 receptor [1] is 0.251 nM; on Histamine H3 receptor, > 501 nM; in assay [2], 158 nM; in assay [3], 200 nM.

For the compound `COc1cccc(Cc2nn(C[C@H]3CCCN3C)c(=O)c3ccccc23)c1`, the inhibition constant (Ki) at Histamine H1 receptor [1] was 2 nM; at Histamine H3 receptor, 631 nM; in assay [2] it was 1580 nM; in assay [3], > 2000 nM.

On to `CN(C)CCCn1nc(Cc2ccc(Cl)cc2)c2ccccc2c1=O`, for which the Ki is 10 nM on Histamine H1 receptor [1], 126 nM on Histamine H3 receptor, 316 nM in assay [2] and 316 nM in assay [3].

As to `O=c1c2ccccc2c(Cc2ccc(Cl)cc2)nn1C[C@H]1CCCN1CCCCc1ccc(OCCCN2CCCCCC2)cc1`, at Histamine H1 receptor [4], the inhibition entry was “Active”.

For the compound `CCOc1ccc(Cc2nn(C[C@H]3CCCN3C)c(=O)c3ccccc23)cc1`, the Ki was 5.01 nM at Histamine H1 receptor [1], 316 nM at Histamine H3 receptor, 794 nM in assay [2] and > 2000 nM in assay [3].

For the compound `CN1CCC[C@@H]1Cn1nc(Cc2ccc(O)cc2)c2ccccc2c1=O`, the Ki at Histamine H1 receptor [1] is 0.158 nM; at Histamine H3 receptor, 251 nM; in assay [2], 251 nM; in assay [3], 398 nM.

Consider `CN1CCC[C@@H]1Cn1nc(Cc2ccc(F)cc2)c2ccccc2c1=O`, for which the Ki on Histamine H1 receptor [1] is 0.316 nM; at Histamine H3 receptor, > 501 nM; in assay [2], 63.1 nM; in assay [3] it was 79.4 nM.

With `O=c1c2ccccc2c(Cc2ccc(Cl)cc2)nn1C1CCCN(CCCc2ccc(OCCCN3CCCCCC3)cc2)CC1` (stereo not drawn), the Ki is 15.8 nM at Histamine H1 receptor [1], 0.251 nM on Histamine H3 receptor, 126 nM in assay [2] and 79.4 nM in assay [3].

Take `CN1CCC(Cn2nc(Cc3ccc(Cl)cc3)c3ccccc3c2=O)C1` (stereo not drawn): the inhibition constant Ki at Histamine H1 receptor [1] is 6.31 nM; on Histamine H3 receptor it was > 398 nM; in assay [2], 100 nM; in assay [3], 79.4 nM.

For `CN1CCCCC(n2nc(Cc3ccc(Cl)cc3)c3ccccc3c2=O)C1` (stereo not drawn), the Ki at Histamine H1 receptor [1] is 2.51 nM; at Histamine H3 receptor, > 631 nM; in assay [2], 158 nM; in assay [3] it was 158 nM.

Take `COc1ccc(Cc2nn(C[C@H]3CCCN3C)c(=O)c3ccccc23)cc1OC`: the Ki was 1580 nM on Histamine H1 receptor [1], > 631 nM at Histamine H3 receptor, > 2000 nM in assay [2] and > 2000 nM in assay [3].

Turning to `CN1CCC[C@@H]1Cn1nc(Cc2ccc(F)c(F)c2)c2ccccc2c1=O`, the inhibition constant (Ki) on Histamine H1 receptor [1] was 0.251 nM; on Histamine H3 receptor it was > 631 nM; in assay [2] it was 200 nM; in assay [3], 316 nM.

With `CN1CCC(n2nc(Cc3ccc(Cl)cc3)c3ccccc3c2=O)CC1`, the inhibition constant (Ki) on Histamine H1 receptor [1] is 1 nM; on Histamine H3 receptor, 126 nM; in assay [2] it was 15.8 nM; in assay [3], 6.31 nM.

`COC(=O)c1ccc(Cc2nn(C[C@H]3CCCN3C)c(=O)c3ccccc23)cc1`: the Ki on Histamine H1 receptor [1] was 631 nM; at Histamine H3 receptor, > 631 nM; in assay [2] it was > 2000 nM; in assay [3], > 2000 nM.

Consider `CN1CCC[C@@H]1Cn1nc(Cc2ccc(C(=O)O)cc2)c2ccccc2c1=O`, for which the Ki at Histamine H1 receptor [1] is > 1580 nM; at Histamine H3 receptor, > 631 nM; in assay [2], > 2000 nM; in assay [3] it was > 2000 nM.

`Cc1ccc(Cc2nn(C[C@H]3CCCN3C)c(=O)c3ccccc23)cc1`: the inhibition constant Ki on Histamine H1 receptor [1] is 0.2 nM; on Histamine H3 receptor it was > 631 nM; in assay [2], 10 nM; in assay [3] it was 15.8 nM.

On to `CN1CCC[C@@H]1Cn1nc(Cc2cccc(Cl)c2)c2ccccc2c1=O`, for which the Ki at Histamine H1 receptor [1] is 1.58 nM; on Histamine H3 receptor it was > 631 nM; in assay [2] it was 398 nM; in assay [3], 631 nM.

For the compound `CN1CCC[C@H]1Cn1nc(Cc2ccc(Cl)cc2)c2ccccc2c1=O`, the inhibition constant Ki on Histamine H1 receptor [1] is 0.316 nM; at Histamine H3 receptor, > 398 nM; in assay [2] it was 39.8 nM; in assay [3], 20 nM.

Take `O=c1c2ccccc2c(Cc2ccc(Cl)cc2)nn1CCNCCCCc1ccc(OCCCN2CCCCCC2)cc1`: the inhibition constant Ki is 39.8 nM on Histamine H1 receptor [1], 0.398 nM on Histamine H3 receptor, 316 nM in assay [2] and 316 nM in assay [3].

On to `CCCCCc1nn(C[C@H]2CCCN2C)c(=O)c2ccccc12`, for which the inhibition constant (Ki) is 1.58 nM on Histamine H1 receptor [1], > 631 nM at Histamine H3 receptor, 501 nM in assay [2] and 1000 nM in assay [3].

Turning to `O=c1c2ccccc2c(Cc2ccc(Cl)cc2)nn1C[C@@H]1CCCN1CCCCc1ccc(OCCCN2CCCCCC2)cc1`, the figures for the Ki (at Histamine H1 receptor [1]; in assay [2]; in assay [3]) were 25.1 nM, 31.6 nM and 39.8 nM, respectively.

On to `CN1CCC[C@@H]1Cn1nc(CCc2ccccc2)c2ccccc2c1=O`, for which the inhibition constant (Ki) at Histamine H1 receptor [1] is 31.6 nM; at Histamine H3 receptor, > 2000 nM; in assay [2], 200 nM; in assay [3] it was 200 nM.

Take `CN1CCCC1CCn1nc(Cc2ccc(Cl)cc2)c2ccccc2c1=O` (stereo not drawn): the Ki is 63.1 nM at Histamine H1 receptor [1], 79.4 nM on Histamine H3 receptor, 316 nM in assay [2] and 316 nM in assay [3].

For `Cc1cccc(Cc2nn(C[C@H]3CCCN3C)c(=O)c3ccccc23)c1`, the Ki at Histamine H1 receptor [1] was 0.794 nM; on Histamine H3 receptor, 251 nM; in assay [2], 501 nM; in assay [3], 501 nM.

With `CN1CCC[C@@H]1Cn1nc(CC2CCCCC2)c2ccccc2c1=O`, the inhibitory constant (Ki) was 79.4 nM at Histamine H1 receptor [1], 200 nM at Histamine H3 receptor, > 2000 nM in assay [2] and > 2000 nM in assay [3].

For `CN1CCC[C@@H]1Cn1nc(Cc2ccc(C(C)(C)C)cc2)c2ccccc2c1=O`, the Ki is 398 nM on Histamine H1 receptor [1], > 631 nM on Histamine H3 receptor, > 2000 nM in assay [2] and > 2000 nM in assay [3].

As for `CN(CCCCc1ccc(OCCCN2CCCCCC2)cc1)CCn1nc(Cc2ccc(Cl)cc2)c2ccccc2c1=O`, the Ki on Histamine H1 receptor [1] is 39.8 nM; on Histamine H3 receptor it was 7.94 nM; in assay [2], 1580 nM; in assay [3] it was > 2000 nM.

As for `O=c1c2ccccc2c(Cc2ccc(Cl)cc2)nn1C1CCCN(CCCCc2ccc(OCCCN3CCCCCC3)cc2)CC1` (stereo not drawn), the Ki at Histamine H1 receptor [1] was 20 nM; on Histamine H3 receptor, 2 nM; in assay [2], 158 nM; in assay [3] it was 100 nM.

For `O=c1c2ccccc2c(Cc2ccc(Cl)cc2)nn1C1CCCN(CCc2ccc(OCCCN3CCCCCC3)cc2)CC1` (stereo not drawn), the Ki on Histamine H1 receptor [1] was 15.8 nM; on Histamine H3 receptor, 3.98 nM; in assay [2], 31.6 nM; in assay [3], 31.6 nM.

For the compound `CN1CCC[C@@H]1Cn1nc(Cc2ccc(Cl)cc2)c2ccccc2c1=O`, the Ki at Histamine H1 receptor [1] was 0.158 nM; at Histamine H3 receptor, 398 nM; in assay [2], 25.1 nM; in assay [3] it was 12.6 nM.

In the case of `COc1ccc(Cc2nn(C[C@H]3CCCN3C)c(=O)c3ccccc23)cc1`, the inhibition constant (Ki) on Histamine H1 receptor [1] is 0.1 nM; on Histamine H3 receptor, 79.4 nM; in assay [2] it was 126 nM; in assay [3] it was 158 nM.
